Assay results: ChEMBL document CHEMBL2331259, “Design, synthesis, biological evaluation and molecular modeling studies of 1-aryl-6-(3,4,5-trimethoxyphenyl)-3(Z)-hexen-1,5-diynes as a new class of potent antitumor agents” (Eur J Med Chem, 2013)
Calls of active or inactive are those of the source. The calls are words filed in the database; no cut-off is given here.

Key:
[1] = tested on: HeLa; test: Cytotoxicity against human HeLa cells assessed as growth inhibition; assay type: functional, cell-based
[2] = tested on: A549; test: Cytotoxicity against human A549 cells assessed as growth inhibition; assay type: functional, cell-based
[3] = target: T1, Tubulin alpha (Homo sapiens) (UniProt P0DPH7+P68366+Q71U36+P68363+Q9BQE3+Q6PEY2+A6NHL2+Q9NY65); test: Binding affinity to Tubulin alpha/beta in human BT-483 cells assessed as microtubule depolymerization at 3.6 uM after 6 hrs by immunofluorescence analysis; assay type: cell-based
[4] = Cytotoxicity against human BT-483 cells assessed as growth inhibition; assay type: functional, cell-based
[5] = tested on: AGS; test: Cytotoxicity against human AGS cells assessed as growth inhibition; assay type: functional, cell-based
[6] = tested on: SAS; test: Cytotoxicity against human SAS cells assessed as growth inhibition; assay type: functional, cell-based
[7] = tested on: SK-HEP1; test: Cytotoxicity against human SKHEP1 cells assessed as growth inhibition; assay type: functional, cell-based
[8] = tested on: PC-3; test: Cytotoxicity against human PC3 cells assessed as growth inhibition; assay type: functional, cell-based
[9] = Cytotoxicity against human CE81T cells assessed as growth inhibition; assay type: functional, cell-based
[10] = tested on: BT-483; test: Induction of DNA damage in human BT-483 cells assessed as gamma H2AX phosphorylation at Ser139 at 1 to 10 uM after 24 hrs by Western blot analysis; assay type: functional, cell-based
How it was run: (§1)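 BT483 cells treated 24 h with vehicle (1% DMSO) or compound at various concentrations, PBS-washed and lysed. 50 μg protein run on 15% SDS-PAGE, transferred to PVDF, blocked overnight at 4 °C in 5% nonfat milk. Probed 2 h at room temperature with monoclonal anti-Caspase-3, anti-PARP, anti-phospho-γ-H2AX or anti-β-actin, then secondary IgG (1:5000). ECL detection. Irinotecan served as positive control.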

[11] = Cell cycle arrest in human BT-483 cells assessed as accumulation of cells at subG1 phase at 0.2 uM after 24 hrs by flow cytometric analysis; assay type: functional, cell-based
How it was run: (§2)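 BT-483 cells exposed to DMSO or 0.2 μM compound for 12 and 24 h, harvested, PBS-rinsed, fixed in 80% ethanol and stored at -20 °C. DNA-fluorescence flow cytometry used for cell cycle distribution, including G2/M and sub-G1 fractions.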

[12] = tested on: BT-483; test: Induction of apoptosis in human BT-483 cells assessed as increase in caspase 3 activity at 1 uM after 24 hrs by Western blot analysis; assay type: functional, cell-based; how it was run: as §1
[13] = tested on: BT-483; test: Induction of apoptosis in human BT-483 cells assessed as PARP cleavage at 1 uM after 24 hrs by Western blot analysis; assay type: functional, cell-based; how it was run: as §1
[14] = tested on: BT-483; test: Antitumor activity against human BT-483 cells xenografted in nude mouse assessed as decrease in tumor growth at 20 mg/kg/day, ip for 2 weeks measured every 3 days by caliper analysis; assay type: functional, organism-based
How it was run: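 Nude mice (male, 6–8 weeks, 20–25 g, SPF) inoculated s.c. in left flank with 1×10^6 BT483 cells in 50% matrigel. Treatment began at tumor volume ~20 mm³: i.p. daily for 2 weeks versus DMSO vehicle (n = 5 vehicle, n = 6 treated). Caliper measurement every 3 days from first dose; volume = width × length × height. Mean ± SEM.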

[15] = target: T1, Tubulin alpha (Homo sapiens); test: Binding affinity to Tubulin alpha/beta in human BT-483 cells assessed as microtubule depolymerization at 1 uM after 6 hrs by immunofluorescence analysis; assay type: cell-based
How it was run: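 BT483 cells held at 4 °C for 4 h to depolymerize microtubules, then incubated at 37 °C for 6 h in medium with DMSO or 1 μM compound. Cells fixed, immunostained with anti-tubulin antibody to view microtubule distribution; nuclei counterstained with DAPI.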

[16] = Cell cycle arrest in human BT-483 cells assessed as accumulation of cells at G2/M phase at 0.2 uM after 12 hrs by flow cytometric analysis; assay type: functional, cell-based; how it was run: as §2
[17] = tested on: BT-483; test: Induction of DNA damage in human BT-483 cells assessed as gamma H2AX phosphorylation at Ser139 at 1 uM after 24 hrs by Western blot analysis; assay type: functional, cell-based; how it was run: as §1

Activity [3]	Activity [15]	Structure (SMILES)	IC50 [1]	IC50 [2]	IC50 [4]	IC50 [5]	IC50 [6]	IC50 [7]	IC50 [8]	IC50 [9]	Activity [10]	Activity [11]	Activity [12]	Activity [13]	Activity [14]	Activity [16]	Activity [17]
Active		Nc1ccccc1C#C/C=C\C#Cc1ccccc1C(F)(F)F	5.49 µM	6.57 µM	8.56 µM	8.24 µM	5.83 µM	6.68 µM	8.26 µM	2.91 µM							
		COc1cc2c(c(OC)c1OC)-c1ccc(OC)c(=O)cc1[C@@H](NC(C)=O)CC2 [COLCHICINE]	0.66 µM	0.07 µM	1.45 µM	0.05 µM	3.5 µM	0.78 µM	0.06 µM	1.78 µM							
		COc1ccc(C#C/C=C\C#Cc2cc(OC)c(OC)c(OC)c2)c(N)c1	5 µM	6.42 µM	9.56 µM	5.75 µM	12.3 µM	5.23 µM	11.7 µM	30 µM							
		COc1ccc(C#C/C=C\C#Cc2cc(OC)c(OC)c(OC)c2)c([N+](=O)[O-])c1	2.26 µM	5.95 µM	4.53 µM	2.78 µM	0.65 µM	4.28 µM	3.79 µM	6.32 µM							
		COc1cc(C#C/C=C\C#Cc2ccccc2N)cc(OC)c1OC	0.64 µM	0.57 µM	1.98 µM	0.98 µM	4.53 µM	0.2 µM	0.73 µM	8.98 µM							
		COc1cc(C#C/C=C\C#Cc2ccccc2[N+](=O)[O-])cc(OC)c1OC	1.89 µM	5.71 µM	4.24 µM	4.66 µM	1.37 µM	1.34 µM	4.56 µM	6.91 µM							
		COc1ccc(C#C/C=C\C#Cc2cc(OC)c(OC)c(OC)c2)c(OC)c1	12.8 µM					14.4 µM	22.9 µM	17.4 µM							
		COc1cc(C#C/C=C\C#Cc2ccccc2SC)cc(OC)c1OC	15.9 µM	11.7 µM	15.2 µM	9.53 µM	12.8 µM	13.3 µM	17.4 µM	13.9 µM							
		COc1ccccc1C#C/C=C\C#Cc1cc(OC)c(OC)c(OC)c1	0.57 µM	0.52 µM	1.23 µM	0.78 µM	9.88 µM	0.34 µM	0.62 µM	6.95 µM							
	Active	COc1cc(C#C/C=C\C#Cc2ccccn2)cc(OC)c1OC	0.39 µM	3.99 µM	0.86 µM	0.13 µM	1.16 µM	0.43 µM	0.51 µM	6.87 µM	Active	Active	Active	Active	Active	Active	
		COc1cc(C#C/C=C\C#Cc2ccccc2C#N)cc(OC)c1OC	1.07 µM	0.79 µM	10.5 µM	4.56 µM	10.6 µM	1.2 µM	8.68 µM	6.39 µM							
		COc1cc(C#C/C=C\C#Cc2cc(C(F)(F)F)ccc2N)cc(OC)c1OC	24.8 µM	12.4 µM	21.2 µM		15.8 µM	28.3 µM		21 µM							
		CCc1c2c(nc3ccc(OC(=O)N4CCC(N5CCCCC5)CC4)cc13)-c1cc3c(c(=O)n1C2)COC(=O)[C@]3(O)CC															Active
